HTRA1 inh: blocks human HTRA1 serine peptidase; Q92743; recombinant HTRA1, FP-rhodamine activity-based probe, fluorescence polarization; inhibition, % at 5.96 µM; 0.5% of 340,000 active; AID 504803; in the data active = inhibition above about 36%
mABHD4 FP: ABHD4 (mouse) inhibition, primary FP screen | inhibition, % at 8.92 µM | Q8VD66 | 0.54% of 370,000 active | AID 720543 | purified mABHD4, FP-Rh probe fluorescence polarization;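 active = inhibition exceeding the mean over every tested compound plus 3 SD, cut at about 30% in these data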
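system = mouse ABHD4 enzyme, wild type | medium = HEPES pH 7.0, NaCl, Pluronic buffer | also added = FP-Rh probe | incubation = Enzyme–compound pre-incubation 45 min, then probe 60 min, both 25 °C | technique = fluorescence polarization, excitation 525 nm, emission 598 nm, BODIPY TMR filters | controls = S159A mutant high control, sample median low control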
PAD4 inh: PAD4 (human) enzyme inhibition. Q9UM07. recombinant PAD4, RCA probe fluorescence polarization. inhibition, % at 6.36 µM. 0.41% of 330,000 active. AID 485272;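 active = percent inhibition above a cutoff equal to the mean of all tested compounds plus 3 SD, cut at about 15% in these data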
Target sequence (Q9UM07 whole entry, looked up): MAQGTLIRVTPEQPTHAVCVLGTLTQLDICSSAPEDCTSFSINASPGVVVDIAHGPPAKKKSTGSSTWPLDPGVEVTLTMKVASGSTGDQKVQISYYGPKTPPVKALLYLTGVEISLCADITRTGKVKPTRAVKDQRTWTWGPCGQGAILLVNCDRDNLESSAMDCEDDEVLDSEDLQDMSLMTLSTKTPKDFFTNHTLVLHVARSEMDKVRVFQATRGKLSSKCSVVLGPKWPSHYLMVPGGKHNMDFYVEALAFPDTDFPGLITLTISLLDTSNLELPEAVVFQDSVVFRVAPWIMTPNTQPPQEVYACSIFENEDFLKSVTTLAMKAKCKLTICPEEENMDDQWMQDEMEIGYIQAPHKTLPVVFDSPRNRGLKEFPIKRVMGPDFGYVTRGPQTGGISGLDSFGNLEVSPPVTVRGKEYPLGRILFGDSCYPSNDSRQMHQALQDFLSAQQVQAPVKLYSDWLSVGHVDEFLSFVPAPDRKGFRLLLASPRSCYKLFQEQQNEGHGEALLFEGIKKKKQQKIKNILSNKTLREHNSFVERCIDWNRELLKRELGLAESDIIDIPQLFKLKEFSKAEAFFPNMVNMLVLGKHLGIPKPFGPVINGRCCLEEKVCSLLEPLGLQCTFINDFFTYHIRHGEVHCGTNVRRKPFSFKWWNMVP
TCR CD3 inh: blocks the human TCR-CD3 interaction; TAMRA-labeled TCR probe fluorescence, biochemical; inhibition, % at 9.4 µM; 0.37% of 360,000 active; AID 651800; in the data active = inhibition above about 19%;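 also: recombinant mutant TCR 2C K166C tagged with TAMRA read by polarization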
SIAE primary: human SIAE inhibition, primary screen; AID 1053197; SIAE FP-Rh probe binding, fluorescence polarization; inhibition, % at 9.66 µM; Q9HAT2; 0.69% of 370,000 active;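 active = inhibition above a cutoff: mean of compounds within the control limits plus 3 SD of those, cut at about 17% in these data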
PRMT1 inh: inhibitors of human PRMT1. Q99873. recombinant PRMT1, activity-based probe fluorescence polarization. inhibition, % at 2.79 µM. 1.3% of 370,000 active;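 active = inhibition above about 21% made by adding two undisclosed values, limit read from the data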
PAD4 FP conf: confirmation of human PAD4 inhibitors. inhibition, % at 6.36 µM. shares compounds with PAD4 inh. 28% of 1,200 active. recombinant PAD4, RCA probe fluorescence polarization;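 active = mean inhibition across replicates above the hit cutoff set by the earlier primary screen, cut at about 15% in these data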;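 also: inhibitors block active-site labeling by the probe so polarization falls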
Each line names hits and unclear results; the compound was inactive in the other large screens (follow-up assays come after a bar, where shown). An excerpt weighted towards active compounds, which were near 2.9% of everything screened.

Cc1noc(C)c1S(=O)(=O)N(C)C[C@H]1Oc2c(NS(=O)(=O)c3cn(C)cn3)cccc2C(=O)N([C@H](C)CO)C[C@@H]1C	PAD4 inh 37 | PAD4 FP conf inactive
C=CCC(CC=C)(NC(=O)c1ccccc1C)c1ccccc1	PAD4 inh 17 | PAD4 FP conf inactive
CCOc1ccc(N)c(SSc2cc(OCC)ccc2N)c1	PAD4 inh 26, PRMT1 inh 86 | PAD4 FP conf 31
O=S(=O)(CC1NCc2ccccc21)NCCc1ccccc1 (stereo not given)	none (no result: HTRA1 inh, PAD4 inh, TCR CD3 inh)
COC(=O)c1cc(NC(=O)CC2C(=O)NCCN2C(=O)c2ccccc2)cc(C(=O)OC)c1 (stereo not given)	PAD4 inh 16 | PAD4 FP conf inactive
Cc1c([N+](=O)[O-])cnc(Sc2ccccc2)c1[N+](=O)[O-]	PAD4 inh 26 | PAD4 FP conf inactive
Cc1cc(C)c2nc(NC(=O)c3ccc4c(=O)n5c(nc4c3)CCCCC5)sc2c1	PAD4 inh 36 | PAD4 FP conf 28
CCN(CC)C(=S)Nc1ccc(OC(F)F)cc1	none
Oc1cccc(Nc2c3ccccc3nc3ccccc23)c1	none
COc1ccc(NC(=O)NNC(=O)c2cc(C3CC3)nc3ccccc23)c(OC)c1	none
O=C1CCC2(CCC(c3ccccc3)CC2)N1CCCO (stereo not given)	none (no result: HTRA1 inh, PAD4 inh, TCR CD3 inh)
COc1cc(N2C(=O)CSC23C(=O)Nc2ccccc23)cc(OC)c1OC (stereo not given)	PAD4 inh 15 | PAD4 FP conf 16
Nn1cnnc1N/N=C/c1ccc(F)cc1	PAD4 inh 41 | PAD4 FP conf inactive
CC(C)(C)c1cc[n+](-c2[nH]c(=O)sc2/C=N/NC([S-])=Nc2ccccc2)cc1	PAD4 inh 17, PRMT1 inh 116 | PAD4 FP conf inactive
O=C(COc1ccccc1F)N1CCN(S(=O)(=O)/C=C/c2ccccc2)CC1	PAD4 inh 56 | PAD4 FP conf inactive
COc1ccc([C@H](C#Cc2ccccc2)CC(=O)O)cc1OC1CCCC1	none (no result: HTRA1 inh, PAD4 inh, TCR CD3 inh)
O=C(CSc1nc2ccccc2c(=O)n1-c1ccc(Cl)cc1)NNC(=S)Nc1ccccc1	none (no result: HTRA1 inh, PAD4 inh, TCR CD3 inh)
CCN1Cc2nnn(Cc3ccccc3)c2-c2cc(N3CCCC3)ccc2S1(=O)=O	none (no result: HTRA1 inh, PAD4 inh, TCR CD3 inh)
O=C(CSc1nc2scc(-c3ccco3)c2c(=O)n1-c1ccccc1)N1CCOCC1	none
CCC(C)NC(=O)CCn1c(-c2ccc(F)cc2)cc(C(C)=O)c1C (stereo not given)	none
Cc1nnc(N/N=C/c2ccc(-c3ccc(Br)cc3)o2)n1N	PAD4 inh 24 | PAD4 FP conf inactive
CC(=O)Nc1cccc(-c2cc(C(C)=O)c3n(c2=O)CCC3)c1	none (no result: HTRA1 inh, PAD4 inh, TCR CD3 inh)
CC[C@@]1(O)C(=O)OCc2c1cc1n(c2=O)Cc2cc3c(N)cccc3nc2-1	none
COC(=O)[C@]12C[C@H](CC(=O)N3CCN(C(=O)C4CC4)CC3)C(=O)N(Cc3cccc4ccccc34)C1=C[C@H](C(C)C)O[C@@H]2C1CC1	none (no result: HTRA1 inh, PAD4 inh, TCR CD3 inh)
Cc1ccc(Nc2nc3ccccc3s2)c(C)c1	none
O=C1C(N2CCOCC2)=C(n2nnc3ccccc32)C(=O)c2ccccc21	PAD4 inh 23 | PAD4 FP conf 15
COCCn1c(=S)[nH]c2cc(OC)c(OC)cc2c1=O	PAD4 inh 43 | PAD4 FP conf inactive
c1ccc(C[n+]2csc3ccccc32)cc1	PAD4 inh 23, PRMT1 inh 84 | PAD4 FP conf 34
N#C/C(=C\c1ccncc1)C(=O)Nc1ccc(C(=O)O)cc1	none
CCOC(=O)c1csc(NC(=O)C2CCCN(S(=O)(=O)c3ccccc3[N+](=O)[O-])C2)n1 (stereo not given)	none (no result: HTRA1 inh, PAD4 inh, TCR CD3 inh)
COC(=O)COc1ccc(NC(=O)C(c2ccccc2)c2ccccc2)cc1	none
c1ccc2c(c1)N=C(N1CCN(Cc3ccc4c(c3)OCO4)CC1)c1ccccc1S2	none (no result: HTRA1 inh, PAD4 inh, TCR CD3 inh)
COc1ccc(OC)c(S(=O)(=O)Oc2ccc(N)c3ccccc23)c1	PAD4 inh 21 | PAD4 FP conf inactive
Cc1cc(N(C)NC(=S)Nc2ccccc2)nc(C)n1	PAD4 inh 52 | PAD4 FP conf inactive
CC(C)C[C@H]1COc2cccc(N3CCCC3)c2S(=O)(=O)N1C	none (no result: HTRA1 inh, PAD4 inh, TCR CD3 inh)
Cc1nnc(N/N=C\c2ccc(-c3cccc(C(=O)O)c3)o2)n1N	PAD4 inh 30 | PAD4 FP conf inactive
O=[N+]([O-])c1cccc(-c2ccc(C(=S)N3CCOCC3)o2)c1	none
O=C(NCC1COCCO1)C1CCN(S(=O)(=O)c2cccc3ccccc23)CC1 (stereo not given)	none (no result: HTRA1 inh, PAD4 inh, TCR CD3 inh)
Nn1cnnc1N/N=C/c1ccccc1C(F)(F)F	PAD4 inh 39 | PAD4 FP conf inactive

From PubChem
